# From PubChem BioAssay
# GPR7 antagonist: blocks human GPR7 receptor signaling; GPR7-expressing cells, fluorescence antagonist assay; P48145; inhibition, % at 4.4 µM; 290,000 compounds, 1.1% hits; in the data active means inhibition above about 16%, passing the limit was not always enough;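 further: cells stimulated with the agonist NPW; 0% = agonist with vehicle and 100% = vehicle without agonist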
# Target sequence (P48145 whole entry, looked up): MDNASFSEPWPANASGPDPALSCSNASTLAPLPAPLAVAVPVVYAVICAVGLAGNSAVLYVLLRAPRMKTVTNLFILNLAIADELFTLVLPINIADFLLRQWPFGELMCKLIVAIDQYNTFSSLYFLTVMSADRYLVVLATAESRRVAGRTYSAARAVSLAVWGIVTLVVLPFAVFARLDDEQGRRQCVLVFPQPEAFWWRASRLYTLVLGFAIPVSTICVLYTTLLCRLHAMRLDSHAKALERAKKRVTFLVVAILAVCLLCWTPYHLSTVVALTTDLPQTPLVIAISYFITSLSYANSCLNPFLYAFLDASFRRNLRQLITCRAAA
# TAAR1 antag: antagonists of human TAAR1 | CHO RD-HGA16 TAAR1, Fluo-8 calcium fluorescence, antagonist | inhibition, % at 3 µM | 360,000 compounds, 1.5% hits | AID 624466;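 active means inhibition above a per-plate cutoff, the mean inhibition of test compounds on that plate plus 3 SD, cut at about 49% in these data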;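 further: 0% = DMSO plus EC80 beta-PEA response and 100% = DMSO alone without agonist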
#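 System: RD-HGA16 CHO cells with stable hTAAR1 and Gα16 | Probe or stimulus: EC80 β-phenethylamine stimulus | Dosing: 3 µM, single point | Times: Dye loading 75 min at 37 °C, then 30 min room temperature | Measured by: Fluo-8 calcium-sensitive fluorescence | Read-out basis: % inhibition of agonist calcium response | Replicates: n of 1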
# TAAR1 agonist: agonists of human TAAR1 | activation, % at 3 µM | CHO RD-HGA16 TAAR1, Fluo-8 calcium fluorescence; vehicle wells 0%, saturating PEA agonist 100% | Q96RJ0 | 360,000 compounds, 0.99% hits;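 active means activation above the mean activation of all test compounds in the run plus 3 SD, cut at about 38% in these data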
#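 test system = CHO RD-HGA16 cells carrying human TAAR1 plus Gα16 | schedule = 17-24 h seeding, 75 min 37 °C dye, 30 min RT | compound dosing = 3 µM single concentration | control set = DMSO and PEA EC100 | replicates = n 1 | signal = Fluo-8 fluorescence, 5 s baseline then 140 s kinetic read | measure = percent activation vs PEA EC100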
# CHO parental Ca: signal in parental CHO cells, OX1R antagonist counter-screen; parental CHO-K1, ATP-induced calcium, Fluo-8 fluorescence; inhibition, % at 5.6 µM; 330,000 compounds, 0.63% hits; AID 463079;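 active means inhibition above that plate's mean sample inhibition plus 3 SD, cut at about 26% in these data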;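 further: 0% = ATP-challenged DMSO wells and 100% = DMSO wells without ATP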
#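 test system = CHO parental line | reagent = ATP stimulus | measured by = intracellular calcium via Fluo-8 no-wash fluorescent dye | control set = ATP and no-ATP DMSO wells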
# OX1R antag-1: OX1R (human) antagonism; inhibition, % at 6.6 µM; O43613; 330,000 compounds, 1.8% hits; AID 485270; OX1R-expressing cells, FRET antagonist read-out; in the data active means inhibition mostly above about 38%, no sharp cut-off; inactive means mostly below about 40%;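 further: 0% = agonist challenge alone and 100% = reference antagonist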
# Target sequence (O43613 whole entry, looked up): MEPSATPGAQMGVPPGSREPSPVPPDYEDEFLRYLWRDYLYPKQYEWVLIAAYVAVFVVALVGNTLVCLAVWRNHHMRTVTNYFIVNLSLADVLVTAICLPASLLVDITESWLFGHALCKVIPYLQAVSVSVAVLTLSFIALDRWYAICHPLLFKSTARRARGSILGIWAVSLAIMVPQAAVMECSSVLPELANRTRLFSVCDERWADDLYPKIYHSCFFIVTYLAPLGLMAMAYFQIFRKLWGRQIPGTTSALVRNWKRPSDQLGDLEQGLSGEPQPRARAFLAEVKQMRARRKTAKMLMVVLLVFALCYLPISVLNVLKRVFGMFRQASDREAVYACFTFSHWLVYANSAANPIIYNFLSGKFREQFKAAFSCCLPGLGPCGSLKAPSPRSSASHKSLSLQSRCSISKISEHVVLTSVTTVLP
# OX1R antag-2: human HCRTR1 antagonism. O43613. CHO/OX1R cells, Fluo-8 calcium fluorescence, orexin A. inhibition, % at 5 µM. 330,000 compounds, 0.43% hits;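 active means inhibition above its plate's threshold, mean inhibition of all tested compounds on the plate plus 3 SD, cut at about 37% in these data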;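 further: 0% = orexin A challenge wells and 100% = SB-334867-A antagonist wells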
# * marks the source's active call; other numbers are inactive results; . = not tested or not shown; ! = not confirmed by another sample. Rows were chosen to be rich in hits. Some 4.5% of all compounds tested hit in one or more screens of this group.
SMILES,GPR7 antagonist,TAAR1 antag,TAAR1 agonist,CHO parental Ca,OX1R antag-1,OX1R antag-2
C=C(C)COc1ccc(-c2[nH]ncc2Oc2cccc(OC)c2)c(O)c1,-18.0,8.4,0.2,74.5*,13.4,31.2
COc1ccc(C(=O)Oc2ccc3oc(=O)sc3c2)cc1,6.3,4.4,5.8,57.0*,0.3,26.7
COc1ccc(C(C(=O)NC2CCCC2)N(CC2CCCO2)C(=O)Cc2cccs2)cc1OC (centres undefined),17.6,7.7,-1.2,-22.3,12.2,-32.7
COc1ccc(CCNC(=O)c2ccc(CS(=O)(=O)c3ccc(Cl)cc3)o2)cc1OC,-12.3,44.3,27.8,7.8,15.1,5.6
CC(NC(=O)c1ccccc1)c1nnc(SCC(=O)Nc2nnc(C3CC3)s2)n1C (centres undefined),.,-17.8,-0.7,-23.2,4.4,-4.4
CC1CC(C)(C)CC2(C1)NC(=O)N(CC(=O)OCc1ccc(Br)cc1)C2=O (centres undefined),.,22.7,41.3*,-9.9,-3.5,-30.8
CN(CC(=O)Nc1cccc(S(=O)(=O)N2CCOCC2)c1)CC(=O)Nc1ccc(Cl)c(C(F)(F)F)c1,.,31.4,28.7,49.5*,24.6,38.3
CN(Cc1nc2ccccc2c(=O)[nH]1)C(=O)c1cccc(S(=O)(=O)N2CCCC2)c1,.,3.1,0.1,-13.9,3.2,-23.9
Cc1cc(CSc2ccccc2C(=O)O)on1,-7.5,-2.1,3.7,4.8,22.0,-12.2
O=C(Nc1cccc(-c2cn3ccccc3n2)c1)c1cccs1,5.2,-2.8,1.8,-4.1,71.0*,1.9
C#CCn1c(=NC(=O)c2cccs2)sc2cccc(OC)c21,-1.5,13.8,0.1,12.2,65.7*,-40.7
COc1cc2nc(N(CCCN(C)C)C(=O)c3ccc(S(=O)(=O)N4CCc5ccccc54)cc3)sc2cc1OC,.,-9.0,39.9*,-13.9,9.1,-17.7
O=C(CC(=O)N1CCOCC1)N1CCOCC1,.,10.0,1.1,.,.,.
NC(c1csc(Nc2nccc(C(F)(F)F)n2)n1)C1CCCCC1 (centres undefined),.,29.8,44.3*,.,.,.
CC(=O)C(=Nc1ccccc1Cl)NNc1ccc(Cl)cc1,-7.0,8.1,5.5,-2.9,76.6*,-16.6
COc1ccccc1N1CCN(c2ccc3c(c2)S(=O)(=O)c2cccc(C(=O)NCc4ccc(F)cc4)c2C3=O)CC1,.,56.5*,8.0,.,.,.
O=C(c1ccccc1)N1CCC2CCN(S(=O)(=O)c3ccccc3)CC21 (centres undefined),.,-26.3,1.4,.,.,.
CCOc1ccccc1N(C(=O)c1snc(C(N)=O)c1N)C(C(=O)NC1CCCC1)c1cccs1 (centres undefined),-7.4,-13.6,-4.0,-37.7,18.0,-31.5
O=C(CCCSc1nc2ccccc2[nH]1)N1CCN(c2ccc([N+](=O)[O-])cc2)CC1,18.5*,1.0,-0.8,50.1*,35.5,59.1*
COc1ccc(C(=O)CSc2nnc(Cn3cnc4ccccc43)o2)cc1,3.7,17.1,9.2,38.2*,30.1,35.5
O=C(Nc1ccc(F)cc1)Nc1ccc2c(c1)CCC2,-9.6,19.4,1.5,39.0*,10.1,6.9
CCCCCC[N+](C)(C)CCSSCC[N+](C)(C)CCCCCC,-14.6,0.8,0.9,-8.7,0.7,-16.9
COC(=O)[C@]12C[C@H](CC(=O)NCCCCc3ccccc3)C(=O)N(Cc3ccccc3)C1=C[C@H](C(C)(C)C)O[C@@H]2C,.,-30.2,2.1,.,.,.
COc1ccc(/C=N/NC(=O)c2cc(-c3ccccc3)nc3ccccc23)c(OC)c1,-6.6,34.6,6.0,-12.3,42.3*,20.5
O=C(Nc1ccccc1F)C1CCCN1S(=O)(=O)c1cccc2nsnc12 (centres undefined),-13.7,-19.3,0.1,-8.8,68.2*,9.0
SMILES,GPR7 antagonist,TAAR1 antag,TAAR1 agonist,CHO parental Ca,OX1R antag-1,OX1R antag-2
O=C(NNC(=O)c1ccc([N+](=O)[O-])cc1)c1ccncc1,5.1,1.0,2.4,10.6,70.3*,8.7
Cc1cc(N2CCN(CC(C)(C)O)C[C@@H]2C)ccc1N1CCN(CC(C)(C)O)[C@H](C)C1,.,-34.0,1.8,.,.,.
Cc1c(/C=N/NC(=O)c2ccc(O)cc2)c2ccccn2c1C(=O)c1ccc(F)cc1,19.9*,36.3,0.3,-9.1,16.2,-18.1
CN1CCCCC(NC(=O)c2ccc(F)c(F)c2)C1=O (centres undefined),.,-17.3,0.8,.,.,.
CC(C)(C)S(=O)N1Cc2cc(C(=O)N[C@@H]3CCN(Cc4ccccc4)C3)nc(-c3cccc(-c4cc5ccccc5o4)c3)c2[C@@H]1CCO (some centres undefined),.,59.5*,13.3,.,.,.
COC(=O)C1=C(C)N(Cc2ccc(C(F)(F)F)cc2)C(=NCc2ccccc2C(F)(F)F)NC1c1cccc(Cl)c1 (centres undefined),.,-15.1,2.2,.,.,.
COc1ccc(NC(=O)COc2ccccc2)c(OC)c1,3.9,-0.3,8.7,-21.1,19.0,-8.8
NS(=O)(=O)c1ccc(CCNS(=O)(=O)c2ccc(Cl)s2)cc1,.,22.7,1.7,16.3,11.9,16.7
CCOC(=O)[C@]12CCCC=C1N(Cc1ccco1)C(=O)[C@H](CC(=O)NCc1cccc3ccccc13)C2,.,49.6*,2.6,.,.,.
COc1ccc(/C=N/Nc2nnc(C)n2N)cc1OC,-1.0,-19.0,2.2,-3.3,60.4,10.5
O=C(O)c1ccc(-n2nc(C(F)(F)F)cc2-c2cccs2)cc1,-5.2,-5.3,2.9,.,.,.
CCc1cc(=O)oc2c(C)c(OC(C)C(=O)NCCCn3ccnc3)ccc12 (centres undefined),-5.9,-11.3,0.7,-8.9,5.2,-13.0
CN(C)c1ccc(P(=O)(COc2ccc([N+](=O)[O-])cc2)c2ccc(N(C)C)cc2)cc1,20.4*,-13.3,0.3,-10.1,0.4,-23.7
CCC1(c2ccc(F)cc2)NC(=O)N(CC(=O)N2c3ccccc3NC(=O)CC2C)C1=O (centres undefined),.,9.1,-0.6,-6.2,0.9,-7.6
Cc1cc(=O)n2[nH]c(-c3ccc(C(C)(C)C)cc3)cc2n1,24.8*!,23.9,3.6,-7.2,12.8,-10.1
COc1cc(-c2ccc3oc(-c4ccsc4)cc(=O)c3c2)cc(OC)c1OC,.,49.9*,9.1,-19.9,67.3*,9.0
Cc1[nH][nH]c(=O)c1C(c1ccc(-c2ccc(F)cc2)o1)c1c(C)[nH][nH]c1=O,0.1,-9.7,1.9,-7.0,18.5,-10.4
COC(=O)[C@]12C[C@H](CC(=O)NCCCN3CCCC3=O)C(=O)N(CCC3=CCCCC3)C1=C[C@H](C(C)(C)C)O[C@@H]2C,.,-27.4,1.4,.,.,.
OCCCc1nc2n(n1)C(c1cccs1)C=C(c1ccccc1)N2 (centres undefined),5.0,.,.,33.2*,26.0,23.1
CC(=O)N1CCN(S(=O)(=O)c2cccc(C(=O)N(C)Cc3ccc(C)o3)c2)CC1,.,-20.3,0.3,.,.,.
COC(=O)C1=C(C)N(Cc2cccc(C(F)(F)F)c2)C(=NCc2ccc3c(c2)OCO3)NC1c1ccccc1C(F)(F)F (centres undefined),.,-5.5,4.0,.,.,.
CCNC(=O)C1CCCN(C(=O)c2cccc(OC(F)(F)F)c2)CC1 (centres undefined),.,-5.8,1.1,.,.,.
